Data: ChEMBL document CHEMBL1123564, “C-terminal deletions in agonistic and antagonistic analogues of vasopressin that improve their specificities for antidiuretic (V2) and vasopressor (V1) receptors” (J Med Chem, 1987)

Columns and labels:
Rattus norvegicus [1] = species: Rattus norvegicus; assay: Compound was tested for antidiuretic activity in rats under ethanol anesthesia; assay type: functional, Urine
Procedure, shortened: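 Rats under ethanol anesthesia were given antidiuretic agonist assays against the USP posterior pituitary reference standard. Activity is expressed in units/mg.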

Rattus norvegicus [2] = species: Rattus norvegicus; assay: Antivasopressor activity in phenoxybenzamine treated rats under urethane anesthesia was determined; Agonistic activity was observed; assay type: functional

For `N=C(N)NCCC[C@H](NC(=O)[C@@H]1CCCN1C(=O)[C@@H]1CSSC[C@H](N)C(=O)N[C@@H](Cc2ccc(O)cc2)C(=O)N[C@@H](Cc2ccccc2)C(=O)N[C@@H](CCC(N)=O)C(=O)N[C@@H](CC(N)=O)C(=O)N1)C(=O)NCC(N)=O` [VASOPRESSIN], the Antidiuretic activity (Rattus norvegicus [1]) was 330 U/mg and the vasopressor activity (Rattus norvegicus [2]) was 382 units/mg.
